The target of data set [1] is T1, Muscarinic acetylcholine receptor M4 (Homo sapiens) (UniProt P08173).
T1 sequence (whole entry): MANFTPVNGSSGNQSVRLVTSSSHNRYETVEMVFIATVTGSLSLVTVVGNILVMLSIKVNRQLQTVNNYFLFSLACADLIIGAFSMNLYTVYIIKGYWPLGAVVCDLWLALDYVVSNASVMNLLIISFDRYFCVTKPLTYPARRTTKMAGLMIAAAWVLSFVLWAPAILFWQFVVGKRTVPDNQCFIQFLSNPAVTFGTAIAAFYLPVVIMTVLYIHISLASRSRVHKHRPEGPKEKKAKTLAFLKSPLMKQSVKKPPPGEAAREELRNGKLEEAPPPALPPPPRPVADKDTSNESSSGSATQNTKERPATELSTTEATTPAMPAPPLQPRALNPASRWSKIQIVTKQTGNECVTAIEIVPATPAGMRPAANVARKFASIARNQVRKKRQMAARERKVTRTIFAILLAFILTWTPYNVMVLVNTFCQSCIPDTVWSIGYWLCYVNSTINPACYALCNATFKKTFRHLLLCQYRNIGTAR
Put plainly: Positive allosteric modulation at human M4 mAChR expressed in Flp-In-CHO cells co-expressing CAMYEL biosensor assessed as change in maximum ACh-mediated response at 10 uM incubated for 5 mins by BRET assay relative to control. It is filed as cell-based. The method in brief: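 FlpInCHO cells stably expressing human M4 mAChR, transiently transfected with CAMYEL cAMP BRET biosensor (60 ng/well, PEI), assayed 48 h later in HBSS pH 7.4. Full ACh concentration-response curve alone or with modulator at 1 or 10 μM, co-added with coelenterazine h (5 μM), 5 min, 37 °C. Three-parameter logistic fit; ACh curve values subtracted from ACh+modulator values. Δbaseline and ΔEmax given as % of maximal ACh response without modulator. 4 experiments in duplicate, SEM pooled.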

Data set [2] has as its target T1, Muscarinic acetylcholine receptor M4 (Homo sapiens). As to the kind of experiment: Displacement of 3[H]-NMS from human M4 mAChR expressed in Flp-In-CHO cells assessed as binding co-operativity (log alpha) incubated for 6 hrs in presence of ACh by microbeta2 plate reader assay. It is filed as cell-based. The conditions noted are these: filed as positive allosteric modulator. The method, boiled down:
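Intact FlpInCHO-hM4 cells, 20,000/well grown overnight, in HBSS pH 7.4 with [3H]-NMS 0.5 nM, ACh (0.01 μM–10 mM) and modulator (0.1–10 μM), shaken 6 h at room temperature. Washed with ice-cold 0.9% NaCl, then scintillation counting. Nonspecific binding defined with 10 μM atropine. pKB and log α(ACh) from global fit to allosteric ternary complex model, with log α′(NMS) fixed at –3 under strong negative cooperativity. 4–5 experiments in duplicate.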

Data set [3] has the same target. As to the kind of experiment: Positive allosteric modulation at human M4 mAChR expressed in Flp-In-CHO cells co-expressing CAMYEL biosensor assessed as ACh-mediated cAMP signalling co-operativity (log alpha beta) incubated for 5 mins by BRET assay. The conditions noted are these: filed as positive allosteric modulator. It is filed as functional, cell-based. The method, boiled down: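 CAMYEL-transfected FlpInCHO-hM4 cells (48 h post-transfection) given ACh and modulator concentration ranges in full interaction design, 5 min at 37 °C; BRET read with coelenterazine h. Fit to complete operational model of allosterism and agonism with ACh KA and modulator KB fixed from binding assays. Gives log τB and log αβ. 4–5 experiments in duplicate.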

The nature of data set [4]: Drug concentration in plasma of naive C57BL/6J mouse at 10 mg/kg, ip measured after 20 to 30 mins. The conditions noted are these: in vivo, time 20-30 min. The class given is ADME, organism-based. The method, boiled down: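 Male C57Bl/6J mice, naïve, 10–12 weeks old, dosed i.p. at 10 mg/kg in 10% DMSO, 1.1% Tween 80, 21.8 mM Tris. Blood by cardiac puncture under anaesthesia at 20 or 90 min (n = 2–3 per time point). Brain concentration corrected for compound in brain vasculature. Mean nM ± SEM reported; Kp = Cbrain/Cplasma, reported as a range.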

Data set [5] addresses T2, Muscarinic acetylcholine receptor M2 (Homo sapiens) (UniProt P08172).
T2 sequence (whole entry): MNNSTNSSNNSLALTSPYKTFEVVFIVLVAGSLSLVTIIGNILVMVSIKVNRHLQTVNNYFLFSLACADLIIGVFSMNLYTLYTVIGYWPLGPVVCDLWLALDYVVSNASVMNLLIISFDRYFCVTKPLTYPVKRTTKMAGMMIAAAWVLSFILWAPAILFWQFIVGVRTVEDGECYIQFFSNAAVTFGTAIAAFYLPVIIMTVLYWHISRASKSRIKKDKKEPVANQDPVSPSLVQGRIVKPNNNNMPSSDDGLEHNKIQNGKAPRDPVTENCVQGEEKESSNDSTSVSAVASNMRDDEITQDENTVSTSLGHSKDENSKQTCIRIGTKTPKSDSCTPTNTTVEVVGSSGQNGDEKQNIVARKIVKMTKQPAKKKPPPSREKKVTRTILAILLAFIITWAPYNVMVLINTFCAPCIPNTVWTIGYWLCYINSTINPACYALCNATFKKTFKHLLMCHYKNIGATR
Put plainly: Positive allosteric modulation at human M2 mAChR expressed in Flp-In-CHO cells at 10 uM incubated for 5 mins by […]. It is filed as cell-based. The method, boiled down: (§1)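 FlpInCHO cells stably expressing human M1–M5 mAChRs, serum-deprived in HBSS 4 h at 37 °C, then ACh (10 nM–10 μM) with or without modulator at 10 μM for 5 min at 37 °C. Cells lysed and frozen overnight. pERK1/2 measured by AlphaScreen SureFire Ultra, as % of response to 10% FBS.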

In data set [6] the target is Muscarinic acetylcholine receptor M3 (Homo sapiens) (UniProt P20309). As to the kind of experiment: Positive allosteric modulation at human M3 mAChR expressed in Flp-In-CHO cells at 10 uM incubated for 5 mins by […]. The class given is cell-based. The method, boiled down: as §1
For data set [7], the target named is T3, Muscarinic acetylcholine receptor M5 (Homo sapiens) (UniProt P08912).
T3 sequence (whole entry): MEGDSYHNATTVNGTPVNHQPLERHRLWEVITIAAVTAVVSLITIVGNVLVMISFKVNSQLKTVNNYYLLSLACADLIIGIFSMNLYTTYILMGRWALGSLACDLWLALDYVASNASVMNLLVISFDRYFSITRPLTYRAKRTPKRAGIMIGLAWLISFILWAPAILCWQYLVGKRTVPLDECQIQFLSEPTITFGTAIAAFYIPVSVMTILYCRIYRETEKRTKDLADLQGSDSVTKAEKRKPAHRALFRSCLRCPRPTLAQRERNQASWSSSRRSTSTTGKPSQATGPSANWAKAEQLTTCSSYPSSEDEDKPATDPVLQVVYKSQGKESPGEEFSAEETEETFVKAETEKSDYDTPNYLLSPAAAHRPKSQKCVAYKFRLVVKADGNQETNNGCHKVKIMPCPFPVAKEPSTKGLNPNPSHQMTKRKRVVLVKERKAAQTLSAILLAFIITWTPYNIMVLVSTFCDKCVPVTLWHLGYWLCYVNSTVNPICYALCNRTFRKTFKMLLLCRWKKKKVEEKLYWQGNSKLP
As to the kind of experiment: Positive allosteric modulation at human M5 mAChR expressed in Flp-In-CHO cells at 10 uM incubated for 5 mins by […]. The class given is cell-based. The method in brief: as §1

Where [8] appears, read: filed as positive allosteric modulator.

Activity calls are given as the source filed them. The rule behind the calls is not given here.

The record followed here is ChEMBL document CHEMBL5620424, “Design, synthesis and evaluation of novel 2-phenyl-3-(1H-pyrazol-4-yl)pyridine positive allosteric modulators for the M4 mAChR” (Eur J Med Chem, 2023).

Chain of Muscarinic acetylcholine receptor M3 (Homo sapiens) (P20309 whole entry, looked up): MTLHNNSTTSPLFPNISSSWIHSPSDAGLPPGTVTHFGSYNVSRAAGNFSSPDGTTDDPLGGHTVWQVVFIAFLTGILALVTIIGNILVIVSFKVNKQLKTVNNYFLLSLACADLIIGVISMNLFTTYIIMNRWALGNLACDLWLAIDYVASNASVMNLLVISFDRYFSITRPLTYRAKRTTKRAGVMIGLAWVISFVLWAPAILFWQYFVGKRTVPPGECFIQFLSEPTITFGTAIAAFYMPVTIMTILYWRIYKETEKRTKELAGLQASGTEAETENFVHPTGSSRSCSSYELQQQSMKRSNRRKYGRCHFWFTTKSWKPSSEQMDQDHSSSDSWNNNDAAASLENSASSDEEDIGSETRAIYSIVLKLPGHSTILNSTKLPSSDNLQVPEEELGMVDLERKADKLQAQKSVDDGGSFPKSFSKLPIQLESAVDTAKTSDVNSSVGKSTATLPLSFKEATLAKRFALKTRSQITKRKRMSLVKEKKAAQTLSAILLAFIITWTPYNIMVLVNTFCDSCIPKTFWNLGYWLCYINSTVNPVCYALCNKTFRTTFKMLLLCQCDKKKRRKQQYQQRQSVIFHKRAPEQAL

`Cc1ccc(-c2cnn(CC3CCCC3)c2)c(-c2ccc(F)c(F)c2)n1`: the Emax in data set [1] (setting [8]) came out at 129%. Also, the log(activity) was found to be 2.04 in data set [2] and 2.65 in data set [3]. This compound registered a concentration in data set [4] of 915 nM. In addition, the result in data set [5], in data set [6] and in data set [7] was inactive.

As to `Cc1ccc(-c2cnn(CC3CCCC3)c2)c(-c2ccc3c(c2)C(=O)N(C)C3)n1`, in data set [1] (setting [8]), the Emax is 44.7%. Further, the log(activity) in data set [2] was 2.12; in data set [3], 2.34. In data set [4], this compound returned a concentration of 2440 nM. The outcome in data set [5] (setting [8]) was Active. For the same compound, the outcome in data set [6] and in data set [7] was inactive.

Take `Cc1ccc(-c2cnn(CC3CCCC3)c2)c(-c2ccc(N)c([N+](=O)[O-])c2)n1`: the Emax in data set [1] amounted to 5.6%. The log(activity) in data set [2] was determined as 1.87; in data set [3], 1.91. In data set [4], this compound displayed a concentration of 2430 nM. For the same compound, the outcome in data set [5], in data set [6] and in data set [7] was inactive.
